From ChEMBL document CHEMBL1806376, “Synthesis and biological properties of macrolactam analogs of the natural product macrolide (-)-A26771B” (2011)
≈ marks a conversion by molar mass, not a printed value.

Experiments:
Format in all cases: functional
Pseudomonas aeruginosa = assay: Antibacterial activity against Pseudomonas aeruginosa ATCC 27853 by broth dilution method
How it was run: (§1)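 MIC values determined by broth microdilution following the CLSI method.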

Haemophilus influenzae [1] = assay: Antibacterial activity against Haemophilus influenzae ATCC 31517 by broth microdilution method; how it was run: as §1
Staphylococcus aureus [2] = assay: Antibacterial activity against Staphylococcus aureus ATCC 25923 by broth microdilution method in presence of 10% human serum
How it was run: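 MIC determined by broth microdilution per the CLSI method, with 10% human serum added to the medium.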

Staphylococcus aureus [3] = assay: Antibacterial activity against methicillin-resistant Staphylococcus aureus Sa2 by broth microdilution method
How it was run: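 Broth microdilution run according to the CLSI method.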

Haemophilus influenzae [4] = assay: Antibacterial activity against efflux knock-out Haemophilus influenzae LS2 by broth microdilution method; how it was run: as §1
Staphylococcus aureus [5] = assay: Antibacterial activity against Staphylococcus aureus ATCC 25923 by broth microdilution method; how it was run: as §1
Staphylococcus aureus [6] = assay: Antibacterial activity against Staphylococcus aureus ATCC 13709 by broth microdilution method; how it was run: as §1
Streptococcus pneumoniae [7] = assay: Antibacterial activity against Streptococcus pneumoniae Pen9 IV381-221 by broth microdilution method; how it was run: as §1
Streptococcus pneumoniae [8] = assay: Antibacterial activity against Streptococcus pneumoniae ATCC 49619 by broth microdilution method; how it was run: as §1
Enterococcus faecium = assay: Antibacterial activity against Enterococcus faecium 1 by broth microdilution method; how it was run: as §1
Enterococcus faecalis = assay: Antibacterial activity against Enterococcus faecalis ATCC 29212 by broth microdilution method; how it was run: as §1
Staphylococcus aureus [9] = assay: Antibacterial activity against Staphylococcus aureus oxford by broth microdilution method; how it was run: as §1
Escherichia coli = assay: Antibacterial activity against Escherichia coli ATCC 25922 by broth microdilution method; how it was run: as §1
[10] = Haemophilus influenzae, ATCC 31517, read-out: MIC
[11] = Staphylococcus aureus, ATCC 25923, read-out: MIC
[12] = Staphylococcus aureus, Sa2, read-out: MIC
[13] = Haemophilus influenzae, LS2, read-out: MIC
[14] = Staphylococcus aureus, ATCC 13709, read-out: MIC
[15] = Streptococcus pneumoniae, Pen9 IV381-221, read-out: MIC
[16] = Streptococcus pneumoniae, ATCC 49619, read-out: MIC
[17] = Enterococcus faecium, 1, read-out: MIC
[18] = Enterococcus faecalis, ATCC 29212, read-out: MIC
[19] = Staphylococcus aureus, oxford, read-out: MIC

SMILES	MIC (Pseudomonas aeruginosa) [µg/mL]	MIC (Haemophilus influenzae [1]; [10]) [µg/mL]	MIC (Staphylococcus aureus [2]; [11]) [µg/mL]	MIC (Staphylococcus aureus [3]; [12]) [µg/mL]	MIC (Haemophilus influenzae [4]; [13]) [µg/mL]	MIC (Staphylococcus aureus [5]; [11]) [µg/mL]	MIC (Staphylococcus aureus [6]; [14]) [µg/mL]	MIC (Streptococcus pneumoniae [7]; [15]) [µg/mL]	MIC (Streptococcus pneumoniae [8]; [16]) [µg/mL]	MIC (Enterococcus faecium; [17]) [µg/mL]	MIC (Enterococcus faecalis; [18]) [µg/mL]	MIC (Staphylococcus aureus [9]; [19]) [µg/mL]	MIC (Escherichia coli) [µg/mL]	other results
CO[C@H]1CCCCCCCCC[C@@H](C)OC(=O)/C(C)=C/C1=O	> 64	> 64	> 64	> 64	> 64	> 64	> 64	> 64	> 64	> 64	> 64	> 64	> 64	–
CC(=O)O[C@H]1CCCCCCCCC[C@@H](C)OC(=O)/C=C/C1=O	> 64	32 (≈ 98.6 µM)	16	0.5 (≈ 1.54 µM)	4 (≈ 12.3 µM)	1 (≈ 3.08 µM)	0.5 (≈ 1.54 µM)	4 (≈ 12.3 µM)	2 (≈ 6.16 µM)	2 (≈ 6.16 µM)	4 (≈ 12.3 µM)	1 (≈ 3.08 µM)	> 64	–
CO[C@H]1CCCCCCCCC[C@@H](C)OC(=O)C2OC2C1=O (stereo in doubt; 16b)	–	–	–	–	–	–	–	–	–	–	> 64	–	> 64	MIC (Staphylococcus aureus [5]): >64 µg/mL; MIC (Staphylococcus aureus [6]): >64 µg/mL; MIC (Streptococcus pneumoniae [7]): >64 µg/mL; MIC (Streptococcus pneumoniae [8]): >64 µg/mL; MIC (Enterococcus faecium): >64 µg/mL; MIC (Staphylococcus aureus [9]): >64 µg/mL
CO[C@H]1CCCCCCCCC[C@@H](C)OC(=O)C2CC2C1=O (mixture of isomers)	> 64	> 64	> 64	> 64	> 64	> 64	> 64	> 64	> 64	> 64	> 64	> 64	> 64	–
Cc1nc2c([nH]1)CCCCCCCCC[C@@H](C)OC(=O)/C=C/2	> 64	> 64	> 64	32 (≈ 105 µM)	16 (≈ 52.6 µM)	32 (≈ 105 µM)	32 (≈ 105 µM)	8 (≈ 26.3 µM)	16 (≈ 52.6 µM)	16 (≈ 52.6 µM)	32 (≈ 105 µM)	32 (≈ 105 µM)	> 64	–
CO[C@H]1CCCCCCCCC[C@@H](C)OC(=O)C2OC2C1=O (single isomer, unassigned; diastereomer 1)	> 64	> 64	> 64	> 64	> 64	64 (≈ 205 µM)	32 (≈ 102 µM)	64 (≈ 205 µM)	64 (≈ 205 µM)	32 (≈ 102 µM)	–	64 (≈ 205 µM)	–	MIC (Enterococcus faecalis): 64 µg/mL (≈ 205 µM)
CO[C@H]1CCCCCCCCC[C@@H](C)OC(=O)C(S(=O)(=O)c2ccccc2)CC1=O (some centres not stated)	> 64	32 (≈ 73 µM)	32	2 (≈ 4.56 µM)	2 (≈ 4.56 µM)	1 (≈ 2.28 µM)	1 (≈ 2.28 µM)	2 (≈ 4.56 µM)	4 (≈ 9.12 µM)	4 (≈ 9.12 µM)	4 (≈ 9.12 µM)	1 (≈ 2.28 µM)	> 64	–
C[C@@H]1CCCCCCCCC[C@H](O)C(=O)CC(SCC(F)(F)F)C(=O)O1 (some centres not stated)	> 64	32 (≈ 80.3 µM)	32	1 (≈ 2.51 µM)	2 (≈ 5.02 µM)	1 (≈ 2.51 µM)	1 (≈ 2.51 µM)	4 (≈ 10 µM)	4 (≈ 10 µM)	4 (≈ 10 µM)	4 (≈ 10 µM)	1 (≈ 2.51 µM)	> 64	–
C[C@@H]1CCCCCCCCC[C@H](OC(=O)CCC(=O)OC(C)(C)C)C(=O)CC(N2CCN(C)CC2)C(=O)O1 (some centres not stated)	> 32	> 32	> 32	2 (≈ 3.71 µM)	–	4 (≈ 7.42 µM)	2 (≈ 3.71 µM)	2 (≈ 3.71 µM)	4 (≈ 7.42 µM)	4 (≈ 7.42 µM)	4 (≈ 7.42 µM)	2 (≈ 3.71 µM)	> 32	–
C[C@@H]1CCCCCCCCC[C@H](OC(=O)CCC(=O)OC(C)(C)C)C(=O)c2[nH]ncc2C(=O)O1	> 64	> 64	> 64	> 64	8 (≈ 16.7 µM)	> 64	> 64	32 (≈ 66.9 µM)	> 64	> 64	> 64	> 64	> 64	–
CO[C@H]1CCCCCCCCC[C@@H](C)OC(=O)CCC1=O	> 64	> 64	> 64	> 64	64 (≈ 214 µM)	> 64	> 64	> 64	> 64	> 64	> 64	> 64	> 64	–
COC1CCCCCCCCC[C@@H](C)NC(=O)/C=C/C1=O (single isomer, unassigned; diastereomer 2)	–	–	–	–	–	–	–	–	–	0.5 (≈ 1.69 µM)	2 (≈ 6.77 µM)	–	–	MIC (Haemophilus influenzae [1]): 2 µg/mL (≈ 6.77 µM); MIC (Staphylococcus aureus [2]): 8 µg/mL; MIC (Staphylococcus aureus [3]): 0.5 µg/mL (≈ 1.69 µM); MIC (Haemophilus influenzae [4]): 0.25 µg/mL (≈ 0.846 µM); MIC (Staphylococcus aureus [5]): 1 µg/mL (≈ 3.38 µM); MIC (Staphylococcus aureus [6]): 0.5 µg/mL (≈ 1.69 µM); MIC (Streptococcus pneumoniae [7]): 8 µg/mL (≈ 27.1 µM); MIC (Streptococcus pneumoniae [8]): 2 µg/mL (≈ 6.77 µM); MIC (Staphylococcus aureus [9]): 0.5 µg/mL (≈ 1.69 µM)
CO[C@H]1CCCCCCCCC[C@@H](C)OC(=O)C(Sc2ccccc2)CC1=O (some centres not stated)	> 64	> 64	16	2 (≈ 4.92 µM)	2 (≈ 4.92 µM)	1 (≈ 2.46 µM)	1 (≈ 2.46 µM)	1 (≈ 2.46 µM)	2 (≈ 4.92 µM)	> 64	> 64	1 (≈ 2.46 µM)	> 64	–
C[C@@H]1CCCCCCCCC[C@H](OC(=O)CCC(=O)O)C(=O)/C=C/C(=O)O1	> 32	> 32	> 32	2 (≈ 5.23 µM)	16 (≈ 41.8 µM)	4 (≈ 10.5 µM)	2 (≈ 5.23 µM)	8 (≈ 20.9 µM)	16 (≈ 41.8 µM)	4 (≈ 10.5 µM)	16 (≈ 41.8 µM)	2 (≈ 5.23 µM)	> 32	–
CC(=O)N(CCOc1ccccc1)C1CC(=O)[C@@H](OC(=O)CCC(=O)OC(C)(C)C)CCCCCCCCC[C@@H](C)OC1=O (some centres not stated)	> 32	> 32	> 32	> 32	> 32	> 32	> 32	> 32	> 32	> 32	> 32	> 32	> 32	–
COC1CCCCCCCCC[C@@H](C)NC(=O)/C=C/C1=O (single isomer, unassigned; diastereomer 1)	> 64	2 (≈ 6.77 µM)	8	1 (≈ 3.38 µM)	0.25 (≈ 0.846 µM)	1 (≈ 3.38 µM)	1 (≈ 3.38 µM)	8 (≈ 27.1 µM)	2 (≈ 6.77 µM)	–	–	1 (≈ 3.38 µM)	> 64	MIC (Enterococcus faecium): 0.5 µg/mL (≈ 1.69 µM); MIC (Enterococcus faecalis): 2 µg/mL (≈ 6.77 µM)
C[C@@H]1CCCCCCCCC[C@H](O)C(=O)/C=C/C(=O)O1	> 32	16 (≈ 56.7 µM)	32	2 (≈ 7.08 µM)	1 (≈ 3.54 µM)	2 (≈ 7.08 µM)	1 (≈ 3.54 µM)	2 (≈ 7.08 µM)	2 (≈ 7.08 µM)	8 (≈ 28.3 µM)	2 (≈ 7.08 µM)	1 (≈ 3.54 µM)	> 32	–
C[C@@H]1CCCCCCCCC[C@H](OC(=O)CCC(=O)OC(C)(C)C)C(=O)/C=C/C(=O)O1	> 32	> 32	> 32	0.5 (≈ 1.14 µM)	8 (≈ 18.2 µM)	8 (≈ 18.2 µM)	2 (≈ 4.56 µM)	1 (≈ 2.28 µM)	2 (≈ 4.56 µM)	–	2 (≈ 4.56 µM)	2 (≈ 4.56 µM)	> 32	–
CO[C@H]1CCCCCCCCC[C@@H](C)OC(=O)/C=C/C1=O	> 64	32 (≈ 108 µM)	16	0.5 (≈ 1.69 µM)	4 (≈ 13.5 µM)	1 (≈ 3.37 µM)	1 (≈ 3.37 µM)	2 (≈ 6.75 µM)	2 (≈ 6.75 µM)	2 (≈ 6.75 µM)	2 (≈ 6.75 µM)	1 (≈ 3.37 µM)	> 64	–
